High-throughput results (PubChem BioAssay)
H9c2 TAG inh: reduces triacylglycerol accumulation in H9c2 cells; Nile Red lipid (TAG) fluorescence; cells loaded with 200 µM oleic acid; inhibition, % at 12.5 µM; 0.66% of 230,000 active;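 active = pattern-corrected inhibition of lipid staining of at least 50% with the nuclear-stain viability signal not falling by more than 50%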;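 also: 0% = DMSO wells and 100% = triacsin C control wells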
CCR6 antag: antagonists of human CCR6 receptor; inhibition, % at 20 µM; 0.49% of 340,000 active; CHO-K1 CCR6 PathHunter beta-arrestin, luminescence, CCL20-stimulated; AID 493098; P51684;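 active = compounds whose inhibition of the agonist-driven luminescence signal at 20 µM reaches about 50%, limit read from the data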;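 also: cells stimulated with CCL20 at 14 nM final; plate controls were DMSO with CCL20 for no effect and DMSO without agonist for full effect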
APJ antagonist: APJ receptor antagonism. CHO-K1 APJ beta-arrestin complementation, luminescence. 0.32% of 330,000 active. inhibition, % at 20 µM;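 active = inhibition above about 40% at 20 µM, limit read from the data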;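 also: cells challenged with 10 nM apelin-13 agonist together with compound; plate controls were apelin-13 plus DMSO wells for no effect and DMSO wells lacking apelin-13 for full effect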
CXCR6 block: blocks human CXCR6 beta-arrestin recruitment; inhibition, % at 20 µM; CHO-K1 PathHunter CXCR6 beta-arrestin, luminescence; AID 602244; 0.36% of 360,000 active; O00574; in the data active = inhibition above about 34%, passing the limit was not always enough;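 also: antagonist mode with CXCL16 agonist at 10 nM final; 0% = 10 nM CXCL16 with DMSO and 100% = unstimulated wells without agonist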
APJ ag: APJ receptor agonism. 0.11% of 330,000 active. activation, % at 20 µM. P35414. CHO-K1 APJ PathHunter beta-arrestin, luminescence; 0% DMSO wells, 100% apelin;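 active = activation more than six SD over the plate average, tested at 20 µM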;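 also: 0% = DMSO alone and 100% = apelin-13 at 10 nM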
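Test system – PathHunter CHO-K1 APJ (AGTRL-1) beta-arrestin reporter cells · Input – 1000 cells/well · Compound – single test compound dose, 20 µM final, 1% DMSO · Times – compound stimulation 90 min at 25 °C, detection 60 min · Technique – beta-gal luminescence · Read-out basis – APJ–arrestin association signal · Control set – negative DMSO alone, positive Apelin-13 at 10 nM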
EBI2 antag: blocks human EBI2 receptor beta-arrestin signaling | EBI2 beta-arrestin recruitment, luminescence, 7a,25-OHC stimulated | inhibition, % at 5 µM | 0.81% of 360,000 active; in the data active = inhibition above about 38%;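 also: enzyme fragment complementation signal reports receptor beta-arrestin coupling in cells; 0% = agonist plus DMSO wells and 100% = wells without agonist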
Target sequence (P32249 whole entry, looked up, the tested form may be a part): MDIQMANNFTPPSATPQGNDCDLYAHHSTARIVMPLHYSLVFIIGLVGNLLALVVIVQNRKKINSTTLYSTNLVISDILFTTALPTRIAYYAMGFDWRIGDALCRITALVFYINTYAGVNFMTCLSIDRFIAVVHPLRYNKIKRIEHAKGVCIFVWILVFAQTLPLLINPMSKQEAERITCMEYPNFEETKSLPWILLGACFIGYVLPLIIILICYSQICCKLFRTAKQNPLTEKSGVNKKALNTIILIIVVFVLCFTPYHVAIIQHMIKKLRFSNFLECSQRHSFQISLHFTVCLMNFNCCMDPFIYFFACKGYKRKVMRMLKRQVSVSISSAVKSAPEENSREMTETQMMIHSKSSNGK
Numbers without * were called inactive. Hits are enriched below; roughly 1.9% of the tested compounds scored in any of these assays.

For O=C(N[C@H]1/C=C\[C@@H](O)CCCC1)OCc1ccccc1 the results were H9c2 TAG inh -8, CCR6 antag 15, CXCR6 block 6 and EBI2 antag -8.
Cc1nc(Oc2ccccc2)c2ccccc2n1 was read as CCR6 antag 1, APJ antagonist -6, CXCR6 block 0, APJ ag -3 and EBI2 antag 2.
For Cc1ccc(N=Nc2ccc3ccccc3c2O)cc1 the results were CCR6 antag 41, APJ antagonist 33, CXCR6 block 17, APJ ag -5 and EBI2 antag 26.
Screening CC1(C(=O)NS(=O)(=O)c2cccc(F)c2)CCN1C(=O)c1cccc(F)c1 (centres undefined) returned H9c2 TAG inh 10, CXCR6 block 1 and EBI2 antag 1.
Screening COc1ccc(F)cc1S(=O)(=O)Nc1cc2c3c(c1)CCN3C(=O)CC2 returned H9c2 TAG inh -6, CCR6 antag 1, APJ antagonist -4, CXCR6 block -2, APJ ag 9 and EBI2 antag -6.
`CC(C)c1ccc(OCC(=O)Nc2ccc(S(=O)(=O)Nc3ccccn3)cc2)cc1` gave CCR6 antag 6, APJ antagonist 11, CXCR6 block -7, APJ ag -1 and EBI2 antag -1.
CCn1cc(C=C2C(=O)c3ccccc3C2=O)c2ccccc21 was read as CCR6 antag 51*, CXCR6 block 7 and EBI2 antag 3.
For CN(C)CC/C=C1\c2ccccc2Sc2cc(F)c(Cl)cc21 the results were H9c2 TAG inh 62*, CCR6 antag 23, APJ antagonist 17, CXCR6 block -7, APJ ag -4 and EBI2 antag -16.
For CCOc1ccc(-c2ccc(C3=CC(=O)C[C@H](c4ccc(F)cc4)C3)cc2)cc1 the results were CXCR6 block -5 and EBI2 antag -2.
`CN1CCN(NC(=O)/C=C/c2cccc([N+](=O)[O-])c2)CC1` gave CCR6 antag -4, APJ antagonist -11, CXCR6 block -4, APJ ag -3 and EBI2 antag 1.
Screening CCOC(=O)CSC1=NC(=O)/C(=C\c2ccc(OC(C)=O)cc2)S1 returned CCR6 antag 78*, APJ antagonist 33, CXCR6 block 30, APJ ag -4 and EBI2 antag -15.
`CC(C)c1ccc(NC(=O)C2CCCCN2S(=O)(=O)c2ccccc2)cc1` (centres undefined) gave H9c2 TAG inh 7, CCR6 antag 11, APJ antagonist -1, CXCR6 block 1, APJ ag 0 and EBI2 antag 8.
For N#C/C(=C\c1ccc(O)cc1)c1nc2ccccc2o1 the results were H9c2 TAG inh 5, CCR6 antag 40, APJ antagonist 45*, CXCR6 block 23, APJ ag -5 and EBI2 antag 2.
CC1CN(CC(O)c2ccc(Br)cc2)CCO1 (centres undefined) was read as H9c2 TAG inh 0, CCR6 antag 3, CXCR6 block -12 and EBI2 antag 3.
For c1ccc(Nc2nc(N3CCOCC3)nc(N3CCOCC3)n2)cc1 the results were H9c2 TAG inh 46, CCR6 antag -6, APJ antagonist -7, CXCR6 block 3, APJ ag -2 and EBI2 antag -3.
For CCN(CC)S(=O)(=O)c1ccc2[nH]c(=O)cc(C(=O)Nc3ccccc3N3CCOCC3)c2c1 the results were H9c2 TAG inh 14, CCR6 antag 6, APJ antagonist 7, CXCR6 block 3, APJ ag -3 and EBI2 antag 0.
Screening CN(C)c1c([N+](=O)[O-])cc(N2C(=O)C=CC2=O)cc1[N+](=O)[O-] returned H9c2 TAG inh 12, CXCR6 block 75* and EBI2 antag 3.
`O=C(c1ccccc1)c1cc(Cl)ccc1N1C(=O)C=CC1=O` gave H9c2 TAG inh 17, CCR6 antag 106*, CXCR6 block 61* and EBI2 antag -7.
CC1=CC(=O)C=C(C)C1=NOS(=O)(=O)c1ccccc1 was read as H9c2 TAG inh -41, CCR6 antag -15, CXCR6 block 18 and EBI2 antag -7.
COc1nc(NCCc2ccc(OC)c(OC)c2)nc(OC)n1 was read as H9c2 TAG inh 4, CCR6 antag 0, APJ antagonist 10, CXCR6 block 0, APJ ag 3 and EBI2 antag 0.
For CCN(CC)S(=O)(=O)c1ccc2oc(C(=O)NCc3ccc(C)cc3)c(C)c2c1 the results were CCR6 antag 13, APJ antagonist 6, CXCR6 block -6, APJ ag 2 and EBI2 antag 70*.
For COC(=O)C1=C(C(=O)OC)SC(=C2C(=S)C(C)(C)N(C(=O)CC(C)C)c3ccccc32)S1 the results were CCR6 antag 49, APJ antagonist 37, CXCR6 block 31, APJ ag -1 and EBI2 antag 56*.
Screening CC1=C(C(=O)Nc2ccccn2)C(c2ccc(Cl)cc2)NC(=S)N1 (centres undefined) returned H9c2 TAG inh -1, CCR6 antag 10, APJ antagonist 20, CXCR6 block 6, APJ ag -3 and EBI2 antag 5.
Screening O=C1Nc2ccc(Br)cc2/C1=C/C(=O)c1ccccc1 returned H9c2 TAG inh 4, CXCR6 block 19 and EBI2 antag 79*.
`COc1ccc(NC(=O)c2nc(S(=O)(=O)Cc3cccc(C)c3)ncc2Cl)c(OC)c1` gave CCR6 antag 2, APJ antagonist -8, CXCR6 block 3, APJ ag 3 and EBI2 antag 50*.
CC(C)[C@H]1COCCS(=O)(=O)N1Cc1ccccc1-c1ccc(C(C)(C)C)cc1 was read as H9c2 TAG inh -26, CCR6 antag 18, CXCR6 block 9 and EBI2 antag -14.
Screening O=C1/C(=N\S(=O)(=O)c2cccs2)C([n+]2cccc(Cc3ccccc3)c2)=C([O-])c2ccccc21 returned H9c2 TAG inh 73*, CCR6 antag 13, APJ antagonist -4, CXCR6 block -24, APJ ag 5 and EBI2 antag -6.
Cc1ccc(C)c(NC(=S)Nc2cccc3cnccc23)c1 was read as H9c2 TAG inh -15, CCR6 antag -2, APJ antagonist -72, CXCR6 block -27, APJ ag 0 and EBI2 antag 0.
For C=CCOc1cccc(C(=O)/C=C2/C(=O)Nc3ccccc32)c1 the results were CCR6 antag 46, APJ antagonist -1, CXCR6 block 35, APJ ag 2 and EBI2 antag 84*.
